The term inhibition denotes the relative decrease from the control value, in per cent.

This passage reports inhibition, IC50 and microsomal CLint results from ChEMBL document CHEMBL5346929, “Designed switch from covalent to non-covalent inhibitors of carboxylesterase Notum activity” (Eur J Med Chem, 2023).

Data set [1] concerns the target T1, Palmitoleoyl-protein carboxylesterase NOTUM (Homo sapiens, UniProt Q6P988).
T1 sequence (Q6P988 whole entry): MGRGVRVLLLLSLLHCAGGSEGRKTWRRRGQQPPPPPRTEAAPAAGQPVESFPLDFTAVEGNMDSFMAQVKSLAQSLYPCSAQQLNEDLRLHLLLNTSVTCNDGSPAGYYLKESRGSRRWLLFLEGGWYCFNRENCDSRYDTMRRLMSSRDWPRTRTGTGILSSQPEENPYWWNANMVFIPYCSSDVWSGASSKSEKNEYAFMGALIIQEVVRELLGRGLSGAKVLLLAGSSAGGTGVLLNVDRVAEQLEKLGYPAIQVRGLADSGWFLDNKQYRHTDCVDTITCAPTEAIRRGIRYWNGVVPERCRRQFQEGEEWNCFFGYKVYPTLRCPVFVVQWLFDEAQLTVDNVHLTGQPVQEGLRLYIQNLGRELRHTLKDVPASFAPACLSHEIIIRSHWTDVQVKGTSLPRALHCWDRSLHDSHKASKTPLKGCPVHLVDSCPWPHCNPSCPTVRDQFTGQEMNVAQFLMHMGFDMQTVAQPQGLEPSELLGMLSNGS
Briefly: Inhibition of human recombinant Notum (81 to T451 residues) expressed in HEK293S cells using OPTS as substrate at 10 uM incubated for 40 mins by microplate reader analysis relative to control. Summed up:
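Biochemical assay with the Notum 81–451 C330S construct and the synthetic fluorescent substrate OPTS.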

Data set [2] deals with T1, Palmitoleoyl-protein carboxylesterase NOTUM. Description: Inhibition of human recombinant Notum (81 to T451 residues) expressed in HEK293S cells using OPTS as substrate incubated for 40 mins by microplate reader analysis.
Data set [3] has as its system liver microsomes (Mus musculus). Description: Metabolic stability in mouse liver microsome assessed as intrinsic clearance measured upto 60 mins by LC-MS/MS analysis. Conditions: read-out: CLH; call rule not given here.

`CC(=O)n1ncc2ccccc21`: in data set [1], the inhibition at 10 µM amounted to 20%.

With `CC(=O)n1cnc2ccccc21`, the IC50 entry in data set [2] is recorded as “Not Active”. The inhibition at 10 µM in data set [1] is less than 20%.

On to `CC(=O)N(C)c1ccccc1C`, for which the inhibition at 10 µM in data set [1] stood at 20%.

With `CC(=O)N1CCc2cc(C#N)ccc21`, in data set [1], the inhibition at 10 µM came to 20%.

With `O=C1CCCN1c1ccccc1`, the inhibition at 10 µM in data set [1] amounted to 20%.

With `O=C1CCC2Cc3ccccc3N12` (racemic), the microsomal CLint in data set [3] was determined as 74 µL/min/mg.

Take `CC(=O)N1CCS(=O)(=O)c2ccccc21`: the inhibition at 10 µM in data set [1] was 20%.

In the case of `CC(=O)N1CCC(c2ccccc2)C1` (stereo unspecified), in data set [2], the IC50 result is reported as “Not Active”. Further, the inhibition at 10 µM in data set [1] is less than 20%.

In the case of `CCN1CCc2c(Cl)cccc21`, the inhibition at 10 µM in data set [1] was determined as 20%.
